# Data reported in ChEMBL document CHEMBL4665798, “Novel Human Urate Transporter 1 Inhibitors as Hypouricemic Drug Candidates with Favorable Druggability” (J Med Chem, 2020).
# Columns and labels:
# [1] = Sub-acute toxicity in Kunming mouse assessed as edema in proximal tubule at 50 mg/kg, po administered as single dose every other day for 14 days by H and E staining based assay; assay type: organism-based; details: in vivo, 336 h, time 14 day
# In short: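 Kunming mice, n = 4 per sex, fasted 12 h. Dosed orally on D0, D2, D4, D6, D8, D10 and D12; controls received an equal volume of vehicle. Weighed before each dose. Killed at D14; heart, liver, spleen, lung and kidney taken for haematoxylin and eosin staining.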
# [2] = Acute toxicity in Kunming mouse assessed as induction of abnormal behaviors by measuring anorexia at 500 mg/kg, ig; assay type: organism-based; details: in vivo, po
# [3] = MRT (0 to infinity) in male Kunming mouse at 2 mg/kg, po by LC-MS/MS analysis; assay type: ADME, organism-based; details: in vivo
# In short: (§1)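 Male Kunming mice, ten in total, split into five groups; single oral dose in PEG 400/normal saline (70/30, v/v). Blood taken from submandibular or saphenous vein into K2EDTA tubes at 0.25, 0.5, 1, 2, 4, 8, 24, 48, 72 h. Plasma spun at about 4 °C and kept at -70 °C. Acetonitrile precipitation with dexamethasone internal standard, then LC-MS/MS against plasma standard curves.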
# [4] = AUC (0 to infinity) in male Kunming mouse at 50 mg/kg, po by LC-MS/MS analysis; assay type: ADME, organism-based; design: route oral, time infinity, dose 50 mg/kg; details: in vivo; in short: as §1
# [5] = system: Mus musculus; assay: Hypouricemic activity in Kunming mouse model of xanthine/potassium oxonate-induced acute hyperuricemia assessed as decrease in serum uric acid level at 2 mg/kg administered 3 hrs prior to xanthine/potassium oxonate and measured after 6 hrs relative to control; assay type: functional; design: scale not given: the % may be the effect or the level left; details: time 9 hrs
# In short: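 Male Kunming mice, hyperuricemia induced by intragastric xanthine plus subcutaneous potassium oxonate (0.2 mL each). […] Groups: normal vehicle, untreated model, active control, test. Serum uric acid measured. Decrease ratio = (model SUA − compound SUA)/(model SUA − vehicle SUA).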
# [6] = AUC (0 to t) in male Kunming mouse at 2 mg/kg, po by LC-MS/MS analysis; assay type: ADME, organism-based; design: dose 2 mg/kg; details: in vivo; in short: as §1
# [7] = AUC (0 to t) in male Kunming mouse at 50 mg/kg, po by LC-MS/MS analysis; assay type: ADME, organism-based; design: dose 50 mg/kg; details: in vivo; in short: as §1
# [8] = Acute toxicity in Kunming mouse assessed as induction of abnormal behaviors by measuring clonic convulsion at 500 mg/kg, ig; assay type: organism-based; details: in vivo, po
# [9] = AUC (0 to infinity) in male Kunming mouse at 2 mg/kg, po by LC-MS/MS analysis; assay type: ADME, organism-based; design: time infinity, route oral, dose 2 mg/kg; details: in vivo; in short: as §1
# [10] = Acute toxicity in Kunming mouse assessed as death at 250 mg/kg, ig measured for 1 week relative to control; assay type: organism-based; details: in vivo, po, 168 h, time 1 weeks
# In short: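 Kunming mice of 10-12 g, 12 per group (6 male, 6 female), fasted 12 h. Single intragastric dose of a suspension in 5% CMC-Na. Deaths, behaviour (lethargy, clonic convulsion, anorexia, ruffled fur) and body weight followed for one week and compared with vehicle controls.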
# [11] = Half-life in male Kunming mouse at 50 mg/kg, po by LC-MS/MS analysis; assay type: ADME, organism-based; details: in vivo; in short: as §1
# [12] = Tmax in male Kunming mouse at 2 mg/kg, po by LC-MS/MS analysis; assay type: ADME, organism-based; details: in vivo; in short: as §1
# [13] = Tmax in male Kunming mouse at 50 mg/kg, po by LC-MS/MS analysis; assay type: ADME, organism-based; details: in vivo; in short: as §1
# [14] = Acute toxicity in male Kunming mouse assessed as change in body weight at 500 mg/kg, ig measured for 1 week; assay type: organism-based; details: in vivo, po, 168 h, time 1 weeks
# [15] = Cmax in male Kunming mouse at 50 mg/kg, po by LC-MS/MS analysis; assay type: ADME, organism-based; design: route oral, dose 50 mg/kg; details: in vivo; in short: as §1
# [16] = Sub-acute toxicity in Kunming mouse assessed as hydropic degeneration of hepatocytes at 50 mg/kg, po administered as single dose every other day for 14 days by H and E staining based assay; assay type: organism-based; details: in vivo, 336 h, time 14 day
# [17] = Sub-acute toxicity in Kunming mouse assessed as hepatocellular condensation of liver at 50 mg/kg, po administered as single dose every other day for 14 days by H and E staining based assay; assay type: organism-based; details: in vivo, 336 h, time 14 day
# [18] = Half-life in male Kunming mouse at 2 mg/kg, po by LC-MS/MS analysis; assay type: ADME, organism-based; details: in vivo; in short: as §1
# [19] = Acute toxicity in Kunming mouse assessed as induction of abnormal behaviors by measuring lethargy at 500 mg/kg, ig; assay type: organism-based; details: in vivo, po
# [20] = Sub-acute toxicity in female Kunming mouse assessed as increase in body weight at 50 mg/kg, po administered once every second day for 14 days; assay type: organism-based; details: in vivo, 336 h, time 14 day
# [21] = MRT (0 to infinity) in male Kunming mouse at 50 mg/kg, po by LC-MS/MS analysis; assay type: ADME, organism-based; details: in vivo; in short: as §1
# [22] = Acute toxicity in female Kunming mouse assessed as change in body weight at 500 mg/kg, ig measured for 1 week; assay type: organism-based; details: in vivo, po, 168 h, time 1 weeks
# [23] = Sub-acute toxicity in Kunming mouse assessed as ballooning degeneration of liver at 50 mg/kg, po administered as single dose every other day for 14 days by H and E staining based assay; assay type: organism-based; details: in vivo, 336 h, time 14 day
# [24] = Sub-acute toxicity in male Kunming mouse assessed as increase in body weight at 50 mg/kg, po administered once every second day for 14 days; assay type: organism-based; details: in vivo, 336 h, time 14 day
# [25] = Sub-acute toxicity in Kunming mouse assessed as congestion in hepatic central vein at 50 mg/kg, po administered as single dose every other day for 14 days by H and E staining based assay; assay type: organism-based; details: in vivo, 336 h, time 14 day
# [26] = organism: Rattus norvegicus; assay: Hypouricemic activity in rat model of xanthine/potassium oxonate-induced acute hyperuricemia assessed as decrease in serum uric acid level relative to control; assay type: functional; design: scale not given: the % may be the effect or the level left
# [27] = Cmax in male Kunming mouse at 2 mg/kg, po by LC-MS/MS analysis; assay type: ADME, organism-based; design: route oral, dose 2 mg/kg; details: in vivo; in short: as §1
# [28] = system: Mus musculus; assay: Potency index, ratio of lesinurad to test compound for hypouricemic activity in Kunming mouse model of xanthine/potassium oxonate-induced acute hyperuricemia assessed as decrease in serum uric acid level at 2 mg/kg administered 3 hrs prior to xanthine/potassium oxonate and measured after 6 hrs; assay type: functional
smiles,measurement,setting,value
O=C(O)CSc1nnc(Br)n1-c1ccc(C2CC2)c2ccccc12,Activity,[1],Toxic
same,Activity,[2],Non-Toxic
same,MRT inf,[3],5.09 h
same,AUC(0-inf),[4],145000 ng·h/mL
same,Activity,[5],27.06%
same,AUC(0-t),[6],7080 ng·h/mL
same,AUC(0-t),[7],144000 ng·h/mL
same,Activity,[8],Non-Toxic
same,AUC(0-inf),[9],7120 ng·h/mL
same,Activity,[10],Toxic
same,half-life,[11],7.46 h
same,Tmax,[12],0.667 h
same,Tmax,[13],1 h
same,Activity,[14],Non-Toxic
same,Cmax,[15],26500 ng/mL
same,Activity,[16],Toxic
same,Activity,[17],Toxic
same,half-life,[18],3.08 h
same,Activity,[19],Non-Toxic
same,Activity,[20],Non-Toxic
same,MRT inf,[21],6.35 h
same,Activity,[22],Non-Toxic
same,Activity,[23],Toxic
same,Activity,[24],Non-Toxic
same,Activity,[25],Toxic
same,Activity,[26],52.99%
same,Cmax,[27],1500 ng/mL
CC(Sc1nc2ncccc2n1-c1ccc(C#N)c2ccccc12)C(=O)O (centres undefined),Ratio,[28],2.8
same,Activity,[5],95.01%
